Results on 15 compounds are retold here after paper PMC4847003 (International Journal for Parasitology: Drugs and Drug …, 2015).

Structures are written as SMILES. Counter-ions that a name gives are not always drawn. Like-named read-outs stand apart in the source and are kept apart here.

The nature of series [1]: Host cell number in the same well of the amastigote image-based assay. Details: species or system mouse. The settings on record: mouse, 3T3 host cells infected with T. cruzi.
Another series has as its system 3T3 host cells. The series is described as above. Details: species or system mouse. The settings on record: for SI (3T3): 3T3 IC50 or highest dose tested / amastigote IC50.
The subject of another series is HEK293 cells. The experiment in a line: HEK293 viability assay. It is filed as cell-based, human. The settings on record: for IC50: read-out: IC50 HEK293 (μM ± SD); for Selectivity (SI) of T. cruzi amastigotes to HEK293 cells: based on solid samples.
The test system of a further series is 3T3 cells. The experiment in a line: Activity against sub-confluent 3T3 cells. The settings on record: at 73 μM, seeding density of 1000 cells per well. The class given is cell-based, mouse. In short, it runs like this: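 3T3 cells seeded at 1000 to 62 cells/well in collagen-coated 384-well plates and grown 48 h. Wells were washed twice and refilled with growth medium. A test-compound dose series was added in duplicate per density, with 30 μM puromycin (positive) and 0.37% DMSO (negative) controls. After a further 48 h, 70 μM final resazurin was added. […] Averaged over duplicate experiments.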

Another series deals with T. cruzi amastigotes. The experiment in a line: Residual amastigotes following compound treatment, 48 and 72 h image-based assay. The settings on record: for Emax at 18 µM / IC50: Trypanosoma cruzi; for Emax at 18 µM: read-out: % of infections removed at Emax concentration; for IC50: read-out: IC50 value against T. cruzi amastigotes. The class given is cell-based, Trypanosoma cruzi Tulahuen strain. In short, it runs like this: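 3T3 fibroblasts seeded at 1 × 10³ cells/well in collagen-coated 384-well plates, then infected with T. cruzi trypomastigotes. Free parasites were washed off with PBS after 24 h. Test compound was given as a dose series, pre-diluted 1:21 in water, for 48 or 72 h. Cells were fixed in 4% paraformaldehyde and stained with Hoechst in 0.1% Triton X-100. Residual intracellular spots at the Emax concentration were scored, including by eye.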

Series [2] deals with Trypanosoma cruzi amastigotes. The experiment in a line: Image-based T. cruzi amastigote assay in 3T3 fibroblasts, 48 h compound exposure. The class given is cell-based, Trypanosoma cruzi Tulahuen strain. The settings on record: Fibroblast.
A further series has as its system T. cruzi trypomastigotes. The series is described as follows: Trypomastigote viability assay. The settings on record: for activity against the trypomastigote: Malaria Box retest; for IC50: read-out: IC50 T. cruzi Trypomastigote (μM ± SD). The class given is cell-based, Trypanosoma cruzi Tulahuen strain.
The next series deals with Y strain infection. The settings on record: ref Moraes et al., 2014, cited from earlier work.
For series [3], the system named is Tulahuen strain parasites in U2OS cells. The settings on record: 96 h treatment, high concentrations; ref Moraes et al., 2014; cited from earlier work.
Where [4] appears, read: read-out: T. cruzi amastigote IC50 (μM ± SD), Malaria Box sample stored in 100% DMSO, two independent experiments.
Setting [5] is: solid sample, 48 h, 2 independent experiments.
[6] abbreviates: read-out: 3T3 % activity highest dose, at 9.2 μM, DMSO sample.
[7] abbreviates: Trypanosoma cruzi, read-out: T. cruzi Trypomastigote % activity at highest dose.
[8] abbreviates: read-out: IC50 value against T. cruzi amastigotes, Malaria Box primary screening.

As for `CC[C@@]1(O)C(=O)OCc2c1cc1n(c2=O)Cc2cc3ccccc3nc2-1` [Camptothecin, camptothecin], in [1], the cytotoxicity at 48 h, 5 µM was 38% and the cytotoxicity at 48 h, 16.8 µM was found to be 44%. In addition, the “SI (3T3)” value in the series on 3T3 host cells (library DMSO stock) is above 49.41. Further, the “SI (3T3)” value with 3T3 host cells (solid sample) is above 55.56.
Consider `Cc1cc(C2CCCCC2)n(O)c(=O)c1` [Ciclopirox Olamine, ciclopirox olamine], for which the concentration for half-maximal inhibition (IC50) with HEK293 cells (Homo sapiens, HEK293, 48 h) was determined as 1.4 ± 1.07 µM. For the same compound, in the series on HEK293 cells (Table 2 footnote a, solid sample), the “Selectivity index (SI) to HEK293 cells” value turned out to be 0.36. Besides, the “activity against 3T3 cells” value in the series with 3T3 cells is listed as 38%. The compound also registered a cytotoxicity at 48 h, 136.5 µM in [1] of 42%. In addition, the “SI (3T3)” value in the series on 3T3 host cells (library DMSO stock) is above 3.54; with 3T3 host cells (solid sample), above 35.0. For the same compound, in the series with 3T3 host cells (Mus musculus, read-out: Host % activity at highest dose), the activity at 19 µM was 53%.
Consider `Clc1ccccc1C(c1ccccc1)(c1ccccc1)n1ccnc1` [Clotrimrazole HCl, clotrimazole, reference compound], for which the “residual amastigotes at the Emax concentration” value in the series on T. cruzi amastigotes (48 h incubation, 0.92 µM in Figure S3) is “amastigotes that appeared to remain”.
As for `CCOc1cccc2sc(N(Cc3cccnc3)C(=O)C3CCCCC3)nc12` [MMV001230], the “Selectivity (SI) of T. cruzi amastigotes to HEK293 cells” value (“Selectivity (SI)” below) in the series on HEK293 cells is above 94.52. For the same compound, the “SI (3T3)” value in the series on 3T3 host cells (based on solid samples) is reported as above 87.26.
As for `COc1ccc2sc(N(Cc3cccnc3)C(=O)c3ccc(C#N)cc3)nc2c1` [MMV001239, 4-cyano-N-(5-methoxy-1,3-benzothiazol-2-yl)-N-(pyridin-3-ylmethyl)benzamide], in the series on HEK293 cells, the “activity / cytotoxicity against HEK293 cells” value is given as “no cytotoxicity detected” and the “Selectivity (SI)” value was above 22.37. The “% of infections removed at Emax concentration” value with T. cruzi amastigotes (18 μM, 48 h incubation) is recorded as “Ninety”. For the same compound, the Emax at 18 µM in the series with T. cruzi amastigotes (48 h) was determined as 90%. The “cytotoxicity against 3T3 cells” value in the series on 3T3 host cells is “no cytotoxicity detected”. For the same compound, in the series with 3T3 host cells (based on solid samples), the “SI (3T3)” value is on record as above 20.65. Also, the IC50 in series [2] (setting [4]) is 0.86 ± 0.006 µM.
On to `COc1ccc(C)c2sc(N(Cc3cccnc3)C(=O)c3ccc(C#N)cc3)nc12` [MMV001241], for which, in the series on HEK293 cells (at 79.4 μM, solid sample), the “HEK293 % activity at highest dose” value is given as 44% at 79.4 μM. Besides, the “Selectivity (SI)” value with HEK293 cells is listed as above 34.22. Besides, the “SI (3T3)” value in the series with 3T3 host cells (based on solid samples) is above 31.59.
On to `O=C(Nc1nc(-c2ccccn2)cs1)c1ccccc1Br` [MMV665909], for which the results for the concentration for half-maximal inhibition (IC50) in the series with HEK293 cells (setting [5]), with T. cruzi trypomastigotes (Malaria Box DMSO sample) and in the series on T. cruzi trypomastigotes (Malaria Box solid sample) were 1.97 ± 0.65 µM, 1.08 ± 0.01 µM and 1.05 ± 0.13 µM, respectively. Further, in the series with T. cruzi trypomastigotes, the “activity against the trypomastigote” value was “active against the trypomastigote life cycle form”. Further, the cytotoxicity amounted to 35% in the series with 3T3 host cells (setting [6]) and 44% in the series on 3T3 host cells (read-out: 3T3 % activity highest dose, at 73.3 μM, solid sample).
With `COc1ccccc1N1CCN(C(CNS(=O)(=O)c2ccc(Cl)cc2)c2cccnc2)CC1` (stereo not drawn) [MMV665914, 4-chloro-N-(2-(4-(2-methoxyphenyl)piperazin-1-yl)-2-(pyridin-3yl)ethyl) benzene sulfonamide], in the series on HEK293 cells, the “Selectivity (SI)” value is given as above 45.90. Also, in the series with T. cruzi amastigotes (18 μM, 48 h incubation), the “% of infections removed at Emax concentration” value turned out to be 97%. Besides, the “% of parasites removed at Emax concentration” value in the series on T. cruzi amastigotes (18 μM, 72 h incubation) was 99%. The “SI (3T3)” value in the series with 3T3 host cells (based on solid samples) is listed as above 42.37. The cytotoxicity in the series with 3T3 host cells (setting [6]) came to 25%.
Consider `Cc1[nH]c2ccccc2c(=O)c1CC=C(Cl)Cl` [MMV665994, 3-(3,3-Dichloro-2-propen-1-yl)-2-methyl-4(1H)-quinolinone], for which the “Selectivity (SI)” value in the series on HEK293 cells is listed as above 64.55. In the series on T. cruzi amastigotes (48 h), the Emax at 18 µM is 97%. Besides, the inhibition at 87 µM with T. cruzi trypomastigotes (setting [7]) was 52%. In the series on 3T3 host cells (based on solid samples), the “SI (3T3)” value was above 59.59. In addition, the half-inhibitory concentration (IC50) in series [2] (setting [4]) stood at 0.66 ± 0.7 µM.
Regarding `O=C(NC(c1ccccc1)c1ccc2cccnc2c1O)c1ccccc1` (stereo not drawn) [MMV666080], the “activity / cytotoxicity against HEK293 cells” value in the series on HEK293 cells is recorded as “active against HEK293 cells”. Further, the IC50 in the series with HEK293 cells (setting [5]) turned out to be 2.88 ± 0.9 µM; in the series with T. cruzi trypomastigotes (Malaria Box DMSO sample) it was 0.9 ± 0.06 µM; with T. cruzi trypomastigotes (Malaria Box solid sample), 0.52 ± 0.04 µM. Further, the “activity against the trypomastigote” value with T. cruzi trypomastigotes is on record as “active against the trypomastigote life cycle form”. Further, the “SI (3T3)” value in the series on 3T3 host cells (based on solid samples) is above 25.77. The cytotoxicity with 3T3 host cells (setting [6]) came out at 40%; with 3T3 host cells (read-out: 3T3 % activity highest dose, at 36.6 μM, solid sample), 34%.
`CC1CS(=O)(=O)CCN1/N=C/c1ccc([N+](=O)[O-])o1` (stereo not drawn) [Nifurtimox, nifurtimox]: the “Selectivity (SI)” value with HEK293 cells was above 251.1. For the same compound, in series [1], the cytotoxicity at 48 h, 153.1 µM was 32%. For the same compound, the entries for the “SI (3T3)” value in the series with 3T3 host cells (based on solid samples) and in the series on 3T3 host cells (solid sample) were above 231.8 and above 157.41, respectively. In addition, the “activity against host cells” value in the series with 3T3 host cells (Malaria Box primary screening) is “no corresponding activity against host cells”. Moreover, the half-maximal inhibitory concentration (IC50) was 0.764 µM in [2] (setting [8]) and 0.59 ± 0.1 µM in series [2] (setting [4]).
Consider `COc1ccc(C[C@H](N)C(=O)N[C@H]2[C@@H](O)[C@H](n3cnc4c(N(C)C)ncnc43)O[C@@H]2CO)cc1` [Puromycin, puromycin], for which the 50% inhibitory concentration (IC50) in the series on HEK293 cells (Homo sapiens, HEK293, 48 h) amounted to 0.28 ± 0.04 µM; with 3T3 host cells (Mus musculus, read-out: Host IC50 ± stdev, 3T3, run of library DMSO retest) it was 3040 ± 520 nM; with 3T3 host cells (Mus musculus, read-out: Host IC50 ± stdev, 3T3, run of solid sample retest), 2760 ± 690 nM; in series [2] (setting [8]), 2.35 µM; in series [2] (setting [4]), 2.54 ± 0.13 µM. For the same compound, in the series on HEK293 cells, the “Selectivity (SI)” value came out at 0.12. In addition, the entries for the “SI (3T3)” value in the series with 3T3 host cells (based on solid samples), in the series with 3T3 host cells (library DMSO stock) and with 3T3 host cells (solid sample) were 1.48, 0.97 and 1.75, respectively.
For `CN(C)c1ccc(Nc2c3ccccc3nc3ccccc23)cc1` [STL088556, N′-(acridin-9-yl)-N,N-dimethylbenzene-1,4-diamine], in the series on HEK293 cells (Homo sapiens, HEK293, read-out: HEK293 % activity at highest dose), the activity at 79.4 µM amounted to 115%. Besides, the inhibition at 10.9 µM in the series on T. cruzi trypomastigotes (setting [7]) was 65%. In [1], this compound showed a cytotoxicity at 48 h, 9.2 µM of 30% and a cytotoxicity at 48 h, 73.3 µM of 62%. Besides, the activity at 73 µM in series [2] (read-out: T. cruzi amastigote % activity) stood at 62%. Moreover, in series [2] (setting [4]), the IC50 was 2.37 ± 1.51 µM.
Regarding `COc1c(C)c2c(c(O)c1C/C=C(\C)CCC(=O)[O-])C(=O)OC2.[Na+]` [Sodium Mycophenolate, sodium mycophenolate], the “SI (3T3)” value with 3T3 host cells (library DMSO stock) is listed as above 19.11. Further, the cytotoxicity with 3T3 host cells (read-out: Host % activity at highest dose, 3T3, at 17.2 μM, library DMSO stock) amounted to 30%.
As to `CC[C@@H]([C@H](C)O)n1ncn(-c2ccc(N3CCN(c4ccc(OC[C@@H]5CO[C@@](Cn6cncn6)(c6ccc(F)cc6F)C5)cc4)CC3)cc2)c1=O` [posaconazole, reference compound], the “residual amastigotes at the Emax concentration” value in the series with T. cruzi amastigotes (Emax of 50 nM, 48 and 72 h (Figure S5)) is given as “presence of a small number of amastigotes could be seen”. Besides, the IC50 came out at 6 ± 0.6 nM in the series with T. cruzi amastigotes (48 h) and 4.9 ± 3.6 nM in the series with T. cruzi amastigotes (72 h). The “reduction of Y strain infection” value with Y strain infection (72 h exposure) is 84%; with Y strain infection (exposure to 80 nM for 48 h), “approximately 60%”. The “parasites reduced by” value in series [3] is given as 93%.
